Assay outcomes (PubChem)
Most compounds without a hit are left out; they make up all but 12% or so of the library.
WT yeast gro inh = growth inhibition of WT yeast, mitochondrial fusion screen. inhibition, % at 10 µM. actives 2.1% (n = 190,000). mitochondrial fusion phenotypic screen, WT strain; in the data active = inhibition above about 58%; tested in S. cerevisiae
L major viab = inhibitors of Leishmania major promastigote growth | AID 1063 | actives 9% (n = 200,000) | Leishmania major promastigotes, resazurin fluorescence viability | inhibition, % at 10 µM; in the data active = inhibition above about 50%;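 note: promastigotes grown with compound for 44 hours at 28 °C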
Diaphorase inh = inhibits diaphorase or chemically oxidizes, flagging diaphorase assay artifacts | AID 1217 | actives 0.69% (n = 190,000) | inhibition, % at 20 µM | diaphorase resazurin-to-resorufin fluorescence, NADH, 16 min; bacterial (C. kluyveri) enzyme, not human;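 active = primary screen inhibition at 20 µM above a set limit, cut at about 50% in these data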
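Test system: diaphorase enzyme from Clostridium kluyveri; amount: diaphorase at 0.14 U/mL in enzyme working solution; detection: fluorescence of resorufin formed from resazurin, Ex 544/Em 590 nm; times: reaction incubation of 16 min at room temperature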
Diaph act CS = activates diaphorase or chemically reduces, flagging diaphorase assay artifacts; Diaphorase/resazurin coupled assay, resorufin fluorescence, 16 min; active compounds read high; 1 = vehicle wells, 0 = NADH-free wells; activation factor at 20 µM; actives 0.005% (n = 190,000); AID 1229;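 active = diaphorase activity raised at least twofold by the compound at 20 µM; inactive = activation factor below 2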
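Measured by – red resorufin fluorescence at 544/590 nm excitation/emission · Test system – Clostridium kluyveri diaphorase, purified enzyme · Incubation – reaction time 16 min, room temperature · Buffer or medium – 50 mM HEPES pH 7.4 with 4.542 mM MgCl2, 0.005% Tween 20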
Cl transport mod = modulators of human KCC2 chloride dependent transport; Q9H2X9; KCC2 cells, thallium flux FluoZin-2 fluorescence; actives 2.2% (n = 190,000); B-score of Tl+ flux slope (higher = more flux/activation; lower = inhibition) at 10 µM; AID 1456;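 active = thallium flux slope and its plate-corrected score both differing from the plate sample mean at a set confidence after two filtering rounds, in either direction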;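 note: slope of fluorescence scaled to starting intensity during 10 to 20 s after thallium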
ROMK primary = human ROMK K+ channel modulation, primary screen; P48048; Tet-inducible ROMK, thallium flux fluorescence; actives lie on both sides; B-score at 10 µM; actives 2% (n = 130,000);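 active = signal ratio slope over the read window, or its plate-corrected B-score, at least 3 SD from the plate mean, either direction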;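 note: B-score of the F/F0 ratio slope over 7 to 12 s after thallium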
ROMK hit retest = confirmation of human ROMK potassium channel modulators; shares compounds with ROMK primary; AID 1917; normalized thallium flux (F/F0 slope) at 10 µM; ROMK thallium flux, fluorescence ratio; active compounds read low; actives 54% (n = 3,000);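 active = Flux at 10 µM at least 3 SD below or above vehicle control mean in one or both replicates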
Of the large screens only hits and unclear results are named; the others gave an inactive call (follow-up assays come after a bar, where shown).

Cc1cc(Cl)c(OCCCNCc2ccccc2)c(Br)c1	L major viab 84, ROMK primary -5.2 | ROMK hit retest 0.053
Cc1cc(C)nc(N/N=C/c2ccccc2Cl)n1	none (no result: WT yeast gro inh, L major viab, Diaphorase inh, Diaph act CS, ROMK primary)
COc1cc(-c2[nH]ncc2CN2CCCC2c2nonc2C)cc(OC)c1OC (stereo not given)	none
O=C(O)CC(CNS(=O)(=O)c1ccccc1)c1ccccc1 (stereo not given)	none (no result: ROMK primary) | ROMK hit retest inconclusive
O=C(NC(=S)Nc1ccc(F)c([N+](=O)[O-])c1)c1ccccc1F	none
COc1ccc(C=C2c3ccccc3C(=O)c3ccccc32)c(OC)c1	ROMK primary 2.8 (no result: WT yeast gro inh, L major viab, Diaphorase inh, Diaph act CS) | ROMK hit retest inactive
Cc1ccc(-c2csc3nc(C)n(N)c(=O)c23)cc1	none
Cc1c(N=C2N=C(NC(=O)Nc3ccc(Cl)cc3)c3ccccc32)c(=O)n(-c2ccccc2)n1C	ROMK primary -3.9 (no result: Cl transport mod) | ROMK hit retest 0.06
CCCCCCCn1c(=N)n(CC(=O)c2ccco2)c2ccccc21	L major viab 100, ROMK primary -5.3 | ROMK hit retest 0.053
COc1cc(C2Oc3ccccc3C=C2[N+](=O)[O-])cc(OC)c1OC (stereo not given)	ROMK primary -7 (no result: WT yeast gro inh, L major viab, Diaphorase inh, Diaph act CS) | ROMK hit retest 0.033
O=C(Nc1ccc(F)cc1)Nc1nnc(-c2ccncc2)s1	ROMK primary -2.1 | ROMK hit retest inactive
CCOC(=O)C1CCN(Cc2nc(-c3ccc(OC)c(OC)c3)no2)CC1	none (no result: Cl transport mod, ROMK primary)
c1ccc(CNc2ncnc3ccccc23)cc1	none
CC(O)c1nc2ccccc2n1CCCCOc1ccccc1 (stereo not given)	none
CC(C)(C)S(=O)(=O)c1ccc(S(=O)(=O)C(C)(C)C)s1	none (no result: ROMK primary)
O=[N+]([O-])c1cc(-c2ncccn2)c([N+](=O)[O-])s1	Diaphorase inh 51 | ROMK hit retest 0.06
CC(=O)NS(=O)(=O)c1ccc(NC(=O)CN2C(=O)C3C4C=CC(C4)C3C2=O)cc1 (stereo not given)	none
CC(=O)Cc1nsc(NC(=O)c2ccc(-c3cccc(Cl)c3)o2)n1	ROMK primary 4.3 | ROMK hit retest inactive
CCC1Oc2ccc(C)cc2N(CC(=O)N(Cc2ccc(C)o2)C2CC(C)(C)NC(C)(C)C2)C1=O (stereo not given)	ROMK primary -6.9 | ROMK hit retest 0.059
Cc1sc2nc(CN3CCCC3)nc(N3CCN(S(=O)(=O)c4cccs4)CC3)c2c1C	L major viab 56, ROMK primary -2.5 (no result: WT yeast gro inh, Cl transport mod) | ROMK hit retest 0.055
c1ccc(CSc2n[nH]c(-c3ccco3)n2)cc1	ROMK primary 1.99 | ROMK hit retest inactive
Cc1ccc(S(=O)(=O)C(C#N)c2nc3ccccc3nc2N2CCC(C)CC2)cc1 (stereo not given)	none (no result: ROMK primary) | ROMK hit retest 0.068
COc1ccc(N2CCN(C(=O)c3ccc(N(C)S(=O)(=O)c4ccc(OC)cc4)cc3)CC2)cc1	ROMK primary -14 | ROMK hit retest inconclusive
CN(C)c1ccc(/C=N/NC(=O)c2ccccc2Cl)cc1	none | ROMK hit retest inactive
CC(C)CN=C(NS(=O)(=O)c1ccccc1)C(Cl)(Cl)Cl	L major viab 90 (no result: ROMK primary) | ROMK hit retest 0.05
CCC(NC(=O)N(Cc1ccccc1)Cc1ccc2c(c1)OCO2)(C(F)(F)F)C(F)(F)F	L major viab 67 (no result: ROMK primary) | ROMK hit retest inactive
COc1cccc(-c2nn(C)c3sc(C(=O)NCc4ccccn4)cc23)c1	none (no result: ROMK primary) | ROMK hit retest inactive
COC(=O)c1ccc(Oc2cc(C)nc(-n3nc(C)cc3C)n2)cc1	WT yeast gro inh 70, ROMK primary 4.9 | ROMK hit retest inactive
O=S(=O)(c1ccc2nc(COc3ccc(Cl)cc3Cl)[nH]c2c1)N1CCOCC1	none (no result: ROMK primary)
CCOC(=O)c1c(NC(=O)C[n+]2ccc(Cc3ccccc3)cc2)sc(C)c1C	L major viab 52.5, ROMK primary -3.81 | ROMK hit retest 0.0614
c1coc(CNc2ncnc3c2oc2ccccc23)c1	ROMK primary -3.5 (no result: Cl transport mod) | ROMK hit retest 0.061
O=c1oc2ccccc2c2oc3cc(O)c(O)cc3c12	none (no result: WT yeast gro inh, L major viab, Diaphorase inh, Diaph act CS, ROMK primary)
CC(=O)NCc1ccc(C(=O)CCl)cc1	L major viab 93, ROMK primary -2 | ROMK hit retest 0.058
Cc1ccc(Cl)cc1N1CCN(S(=O)(=O)c2cccc(S(=O)(=O)N3CCCC3)c2)CC1	L major viab 60.8, ROMK primary -3.26 | ROMK hit retest inactive
CN(C)c1ccc2c(c1)OC(N)=C(C#N)C2c1cccc(F)c1 (stereo not given)	none (no result: ROMK primary) | ROMK hit retest 0.064
COCCNC(=O)NC(=O)CSc1nc(C)c(C)c(C)n1	none (no result: Cl transport mod)
COc1ccc(N(CC(=O)Nc2ccc3c(c2)OCO3)S(=O)(=O)c2ccccc2)cc1OC	none (no result: WT yeast gro inh, L major viab, Diaphorase inh, Diaph act CS)
CCc1ccc(OCC(=O)N(C)CCC#N)c(Br)c1	none
O=[N+]([O-])c1ccc(O)c(NC(=S)Nc2ccccc2)c1	none
COc1ccc(/C=C(\C#N)C(=O)NC2CCS(=O)(=O)C2)cc1OC (stereo not given)	none
CCN1CC=C2C(C#N)=C(N)C(C#N)(C#N)C(CCc3ccccc3)C2C1 (stereo not given)	none (no result: ROMK primary) | ROMK hit retest 0.057
O=c1c2ccccc2nc(SCc2nnc(-c3ccccc3Br)o2)n1-c1ccccc1	none (no result: ROMK primary)
c1cc2[nH]snc2c2nc(C3CC3)nc12	none
CN(C)S(=O)(=O)c1ccc(C(=O)NCC(=O)N/N=C/c2ccccc2)cc1	none
Cc1ccc(NC(=O)C2CCN(S(C)(=O)=O)CC2)cc1C	ROMK primary 1.6 | ROMK hit retest inactive
CCOc1ccc(NC(=O)C2CC=CCC2C(=O)O)cc1 (stereo not given)	none (no result: Cl transport mod, ROMK primary) | ROMK hit retest inactive
CCc1cc2ccccc2nc1Cl	none
Cc1ccccc1OCCc1c(C)[nH]c(=S)[nH]c1=O	ROMK primary 1.7 | ROMK hit retest inactive
COc1ccc(S(=O)(=O)C(C#N)c2nc3ccccc3nc2N2CCCCC2)cc1 (stereo not given)	none (no result: ROMK primary)
Cc1ccc(NC(=O)CCCc2nc3ccccc3s2)c(O)c1	none
O=c1c2ccccc2c(-c2ccccc2)nn1-c1cc(Cl)cc(Cl)c1	none (no result: WT yeast gro inh, L major viab, Diaphorase inh, Diaph act CS, ROMK primary) | ROMK hit retest inactive
CCCS(=O)c1nc(C)cc(C)c1S(C)(=O)=O (stereo not given)	none
O=C(CSc1nc2c(sc3ccccc32)c(=O)n1CCCN1CCCC1)NCc1ccccc1	L major viab 99, ROMK primary -3.5 | ROMK hit retest 0.06
CN(CC(=O)NCc1ccncc1)S(=O)(=O)c1ccc2ccccc2c1	none
